# Assay outcomes deposited in PubChem by Broad Institute.
# Sampled rows, rich in hits. Any-hit rate of the full collection: about 3.2%.
# Ecoli rRNA inh: reduced GFP signal of wild-type E. coli, primary screen, bacterial rRNA inhibitor project, GFP/RFP fluorescence, OD600, single point; E. coli WT GFP vs humanized-ribosome RFP mutants, 24 h; active compounds read low; DMSO median 0, no signal -100; GFP signal change (wild-type ribosome), % (no concentration beside the values); 350,000 tested, 1.6% active; AID 720706, 2013;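 active means significant combined selectivity score with lowered wild-type GFP, culture density cut under 30%, mutant RFP and density less affected; inactive means any of these conditions unmet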
# PfHsp90 set2: growth inhibition of PfHsp90-expressing yeast, primary screen, antimalarial PfHsp90 inhibitor project, S. cerevisiae, BacTiter-Glo luminescence, single point, set 2; inhibition, % at 9.4 µM; 310,000 tested, 0.32% active; BacTiter-Glo ATP, 48 h; yeast lacking PDR1 and PDR3 efflux regulators;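 active means every replicate shows inhibition above about 80%, whatever the replicate mean, limit read from the data; inconclusive means mean inhibition reaches the set limit but some replicate falls short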;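 further: 0% = DMSO neutral controls and 100% = 20 µM radicicol positive controls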
# S100A4 MyoIIA: inhibitors of S100A4-myosin IIA peptide binding, primary screen, biochemical, fluorescence polarization, TAMRA-MyoIIA peptide | Protein S100-A4 (Homo sapiens), P26447 | inhibition, % at 10.7 µM | AID 652163, 2013 | 360,000 tested, 0.14% active;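 active means mean inhibition of at least 70% across replicates, with every replicate also reaching that level; inconclusive means mean inhibition reaches 70% but some replicates fall short; inactive means mean inhibition below 70%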
# Target sequence (P26447 whole entry, looked up): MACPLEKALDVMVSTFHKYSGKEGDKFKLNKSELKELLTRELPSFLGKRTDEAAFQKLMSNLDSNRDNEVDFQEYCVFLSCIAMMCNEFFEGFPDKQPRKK
#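 Material: S100A4 monomer protein / Buffer or medium: 50 mM HEPES pH 7.2, 10 mM CaCl2, 100 mM KCl / Times: 5 min incubation before reading / Benchmarks: neutral control DMSO, positive control TFP / Reagent: labelled myosin peptide probe, 5 nM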
# DENV2 CPE rescue: inhibitors of DENV2 cytopathic effect, primary screen, cell-based, plate reader, single concentration; DENV2-infected cells, cytopathic effect rescue; CPE inhibition, % at 9.99 µM; 350,000 tested, 1.7% active; in the data active means CPE inhibition above about 20%, passing the limit was not always enough; inconclusive means no clear call, values can overlap the other calls; tested in BHK-21 cells;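 further: 0% = median of neutral control wells and 100% = median of positive control wells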
# Cneo AK release: Cryptococcus neoformans cell lysis inducers, primary screen, AK release luminescence, single concentration; lysis activity, % at 15 µM; C. neoformans lysis, adenylate kinase release luminescence, 4 h; normalised: neutral wells 0, clomiphene wells 100; 360,000 tested, 0.2% active;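 active means mean lysis activity across replicates of at least 80%, whatever share of replicates individually reach that level; inactive means mean lysis activity below 80%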
#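 Schedule: static 4 h at 37 °C with compound, 1 h detection; system: C. neoformans cells; benchmarks: Clomiphene as positive control; buffer or medium: fresh YPD medium; measure: luminescence rise reflecting yeast cell lysis; measured by: luminescent adenylate kinase detection reagent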
# MLL AF4-AF9 inh: inhibitors of AF4 peptide binding to AF9, primary screen, biochemical, AlphaScreen, biotin-AF4 peptide, FLAG-AF9, single point; Protein AF-9 (Homo sapiens), P42568; inhibition, % at 10 µM; 350,000 tested, 0.47% active; AID 651704, 2012;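 active means every replicate reaching a set inhibition limit, whatever the replicate mean, cut at about 25% in these data; inconclusive means mean inhibition reaches that limit but some replicates miss it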;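 further: 0% = plate neutral control median and 100% = total signal loss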
# Target sequence (P42568 whole entry, looked up): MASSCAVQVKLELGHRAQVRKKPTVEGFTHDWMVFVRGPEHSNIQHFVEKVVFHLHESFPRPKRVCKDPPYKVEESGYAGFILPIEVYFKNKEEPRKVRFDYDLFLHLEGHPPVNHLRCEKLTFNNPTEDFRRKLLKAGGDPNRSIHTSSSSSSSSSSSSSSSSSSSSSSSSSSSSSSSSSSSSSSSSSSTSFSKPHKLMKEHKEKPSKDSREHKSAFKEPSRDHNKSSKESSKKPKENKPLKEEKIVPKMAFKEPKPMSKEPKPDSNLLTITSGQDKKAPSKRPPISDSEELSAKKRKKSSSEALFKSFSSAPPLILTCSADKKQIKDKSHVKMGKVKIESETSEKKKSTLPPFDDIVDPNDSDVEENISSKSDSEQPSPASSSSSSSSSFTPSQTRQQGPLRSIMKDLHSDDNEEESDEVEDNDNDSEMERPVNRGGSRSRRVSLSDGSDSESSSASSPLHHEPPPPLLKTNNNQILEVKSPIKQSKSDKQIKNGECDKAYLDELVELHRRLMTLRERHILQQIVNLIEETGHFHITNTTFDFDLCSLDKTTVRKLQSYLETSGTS
# * marks the source's active call; other numbers are inactive results; u = inconclusive; x = no result shown; ! = repeats disagree.
SMILES,Ecoli rRNA inh,PfHsp90 set2,S100A4 MyoIIA,DENV2 CPE rescue,Cneo AK release,MLL AF4-AF9 inh
C[C@H]1CN([C@@H](C)CO)C(=O)Cc2cc(NS(=O)(=O)c3ccccc3)ccc2O[C@H]1CN(C)C(=O)NC1CCCCC1,4.5,x,-26.7,0.4,-2.6,-1.6
COc1ccc(NC(=O)N(C)C[C@H]2Oc3c(NC(=O)NC4CCCCC4)cccc3C(=O)N([C@H](C)CO)C[C@@H]2C)cc1,0.5,4.1,5.4,10.8,-0.7,-2.0
CC1Oc2ccccc2C=C1/C=N/Nc1ccc(C(=O)O)cc1 (stereo not drawn),-22.6*,71.8,23.4,11.7,-3.6,14.0
Cc1c(C(=O)Nc2ccc(C(=O)Nc3ccccc3)cc2)cccc1[N+](=O)[O-],7.2,-16.5,3.2,25.9*,45.1,-1.7
O=C(O)Cn1c(SC2CCCCC2)nc2ccccc21,x,-11.4,x,x,9.0,x
CCC1(C)Cc2ccccc2-c2nc(NCCCO)[nH]c(=O)c21 (stereo not drawn),-28.0*,12.5,6.2,5.8,x,4.9
O=C(CCn1cncn1)N1CCCC(N2CCN(c3ccc(F)cc3)CC2)C1 (stereo not drawn),2.7,4.1,-7.0,43.3*,0.4,0.2
C#CCOCCOCCOCCNc1nc(N2CCN(C(=O)[C@H](CCCCN)n3cc(CN)nn3)CC2)nc(N2CCN(C(=O)[C@H](CCCCN)n3cc([C@@H](N)CC(N)=O)nn3)CC2)n1,6.0,15.7,-2.9,-7.9,2.2,40.3*
CC[n+]1c(/C=C/c2ccc(OC(C)=O)c(OC)c2)ccc2ccccc21,-13.8*,15.3,-14.4,0.3,-4.2,4.2
Cc1ccc2nc(-c3ccc(N)cc3)sc2c1,-44.0*,5.0,-1.1,9.7,-17.9,-3.9
Cc1ccc(S(=O)(=O)N2[C@@H](c3ccc(F)cc3)C(C(=O)O)=CC[C@H]2c2cccc(C)c2)cc1,-25.4*,7.1,1.3,3.2,2.3,0.1
C[C@H](CO)N1C[C@H](C)[C@H](CN(C)Cc2ccncc2)Oc2ccc(NC(=O)CCC(F)(F)F)cc2C1=O,2.3,x,x,-3.7,149.1*,x
COc1ccc(-c2oc3cc(O)c(OC)c(O)c3c(=O)c2OC)cc1,x,21.4,0.3,-1.6,-12.6,2.8
COc1ccccc1C#Cc1ccc2c(c1)[C@H]1[C@H](CCN1C(=O)c1ccncc1)[C@H](CO)N2,x,x,x,36.0*,-0.1,x
COc1ccccc1NC(=O)N1CCCCN2[C@H](CO)[C@H](c3ccc(C#CC4CC4)cc3)[C@H]2C1,x,x,-7.9,-4.4,x,12.1
N#Cc1ccc(-c2ccc(OCC(=O)NN=Cc3ccncc3)cc2)cc1,x,-16.7,-5.1,29.5*,x,-1.6
CC=Cc1ccc2n(c1=O)C[C@@H]1[C@@H](CO)[C@H](C(=O)NC3Cc4ccccc4C3)N(CC3CCCC3)[C@H]21 (mixture of isomers),-10.6,x,-8.3,12.0,x,4.2
CC(C(=O)NCc1ccccc1)n1c(CSCCOc2ccccc2)nc2ccccc21 (stereo not drawn),x,x,-6.9,40.3*,x,x
C[C@@H]1CN([C@H](C)CO)S(=O)(=O)c2ccc(-c3ccc(C#N)cc3)cc2O[C@@H]1CN(C)CC1CC1,-2.3,x,1.6,3.6,-3.1,1.2
CC(S(=O)(=O)c1ccccc1)S(=O)(=O)c1ccccc1,1.4,x,0.5,2.9,-1.7,-0.7
C[C@H](CO)N1C[C@H](C)[C@H](CN(C)Cc2ccc(Oc3ccccc3)cc2)Oc2ccc(N(C)C)cc2C1=O,-5.9,x,-0.7,0.0,4.4,51.6*
C[C@H]1CN([C@@H](C)CO)C(=O)c2cccc(NC(=O)Nc3cccc4ccccc34)c2O[C@@H]1CN(C)S(=O)(=O)c1ccc(F)cc1,-0.9,x,3.1,6.2,x,0.6
CCC(=O)Nc1ccc2c(c1)C(=O)N(C)C[C@@H](OC)[C@H](C)CN(C(=O)CN1CCOCC1)[C@H](C)CO2,5.0,x,x,x,x,x
Cc1ccc(S(=O)(=O)N(C)C[C@@H]2Oc3ccc(NC(=O)Cc4cn(C)c5ccccc45)cc3CC(=O)N([C@@H](C)CO)C[C@H]2C)cc1,-5.3,x,-7.1,-6.7,-2.8,-0.6
N#C/C(=C/c1ccc(N2CCCCC2)o1)c1cccc(F)c1,14.2,-33.2,22.5,x,-1.4,-0.7
SMILES,Ecoli rRNA inh,PfHsp90 set2,S100A4 MyoIIA,DENV2 CPE rescue,Cneo AK release,MLL AF4-AF9 inh
CC(C)NC(=O)N(C)C[C@@H]1Oc2ncc(C#CC3(O)CCCC3)cc2C(=O)N([C@@H](C)CO)C[C@@H]1C,0.1,x,2.0,3.3,53.7,-0.9
Cc1cccc(NCCC#N)c1,x,-26.6,x,x,-9.6,x
O=C(c1cc(COc2ccc(F)cc2Cl)on1)N1CCSCC1,-36.7*,1.4,-8.2,-5.2,-7.7,-1.0
Cn1c(N)c(C(=O)N2CCN(c3ccccc3)CC2)c(=O)n(C)c1=O,6.4,x,-2.7,36.8*,1.3,-0.2
C[C@@H]1CN([C@@H](C)CO)C(=O)c2cc(NC(=O)Cc3cn(C)c4ccccc34)ccc2O[C@H]1CN(C)C(=O)NC1CCCCC1,-1.5,x,-5.5,23.5*,-3.2,1.2
CSc1nsc(SCc2ccc(Cl)cc2)n1,-42.7*,x,-11.1,6.5,-3.6,-16.8
CC(C)NC(=O)N1CCCCN2[C@H](CO)[C@H](c3ccc(C#CC4CC4)cc3)[C@H]2C1,-1.5,x,-3.5,66.2*,-0.2,4.4
C[C@@H]1CCCCO[C@@H](CN(C)Cc2ccc(C(=O)O)cc2)[C@H](C)CN([C@@H](C)CO)C(=O)c2cc(NC(=O)CCC(F)(F)F)ccc2O1,-2.8,x,5.6,4.1,-0.6,-1.7
CN(C)CC(=O)N1CC[C@@H]2[C@H]1c1cc(-c3ccccc3)ccc1N(C)[C@H]2CO,10.4,x,13.0,-9.2,-4.9,12.7
Cc1cc(C)c2cc(C(=O)Nc3ccc(C)c(F)c3)[nH]c2c1,-4.0,-8.4,-4.0,-4.9,1.1,-11.0
CCOc1cccc2sc(N(CCCN(C)C)C(=O)c3ccc(S(=O)(=O)N4CCc5ccccc5C4)cc3)nc12,-24.7,-1.4,4.2,2.1,31.5,-0.4
c1ccc2c(c1)OCCOCCOCCOCCOCCOc1ccccc1OCCOCCOCCO2,5.7,6.0,1.9,-1.2,x,0.0
Cc1ccc2[nH]c(=O)c(CN(Cc3cccs3)Cc3nnnn3CC3CCCO3)cc2c1 (stereo not drawn),x,-5.3,x,x,0.9,x
